Measurements reported in ChEMBL document CHEMBL1151809, “Prenylated and benzylated flavonoids from the fruits of Cudrania tricuspidata” (J Nat Prod, 2009).

Assays:
RAW264.7 [1] = test: Inhibition of LPS-induced nitric oxide production in mouse RAW264.7 cells by Griess assay; format: functional, cell-based
Summary of the method: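 LPS-stimulated RAW 264.7 cells; NO output measured as nitrite in culture supernatant by Griess reagent. IC50 derived, reported as mean ± SD from three separate experiments. Aminoguanidine run as positive control.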

RAW264.7 [2] = test: Cytotoxicity against mouse RAW264.7 cells by CCK-8 assay; format: cell-based
Summary of the method: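 Viability read by CCK-8 on the cells remaining after the Griess nitrite assay of the LPS-stimulated RAW 264.7 cultures.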

Row | SMILES | IC50 (RAW264.7 [1]) [µM] | Activity (RAW264.7 [2])
1 | C=C(C)C(O)Cc1c(O)c(CC=C(C)C)c(O)c2c(=O)c(-c3ccc(O)cc3)coc12 (stereo not given) [ERYSENEGALENSEIN E] | 18.4 | Non-toxic
2 | O=C1c2c(cc(O)c(Cc3ccc(O)cc3)c2O)O[C@H](c2ccc(O)cc2)[C@H]1O [GERICUDRANIN E] | 41.8 | Non-toxic
3 | CC(C)=CCc1c2oc(C(C)(C)O)cc2c(O)c2c(=O)c(-c3ccc(O)cc3)coc12 | 12.1 | Non-toxic
4 | CC(C)=CCc1c2c(c3occ(-c4ccc(O)cc4)c(=O)c3c1O)CC(C(C)(C)O)O2 (stereo not given) [SENEGALENSIN] | 13.1 | Non-toxic
5 | O=C1c2c(O)c(Cc3ccc(O)cc3)c(O)c(Cc3ccc(O)cc3)c2O[C@H](c2ccc(O)cc2)[C@H]1O [GERICUDRANIN D] | > 50 | Non-toxic
6 | C=C(C)C(O)Cc1c(O)c(CC=C(C)C)c2occ(-c3ccc(O)cc3)c(=O)c2c1O (stereo not given) [ISOERYSENEGALENSEIN E] | 12.7 | Non-toxic
7 | N=C(N)NN [PIMAGEDINE] | 28 | –
8 | CO[C@@H]1c2c(c(CC=C(C)C)c(O)c3c(=O)c(-c4ccc(O)cc4)coc23)O[C@H]1C(C)(C)O | 11.8 | Non-toxic
9 | COc1ccc(-c2coc3cc4c(c(O)c3c2=O)C=CC(C)(C)O4)cc1O | > 50 | Non-toxic
10 | O=C1c2c(O)cc(O)c(Cc3ccc(O)cc3)c2O[C@H](c2ccc(O)cc2)[C@H]1O | > 50 | Non-toxic
11 | O=c1c(-c2ccc(O)c(O)c2)coc2cc(O)cc(O)c12 [OROBOL] | 18.7 | Non-toxic
12 | C=C(C)C(O)Cc1c(O)cc2occ(-c3ccc(OC)cc3)c(=O)c2c1O (stereo not given) | > 50 | Non-toxic
13 | CC(C)=CCc1c(O)c(CC=C(C)C)c2occ(-c3ccc(O)cc3)c(=O)c2c1O | 19.2 | Non-toxic
